GSIS activator: GLuc luminescence reporter in INS-1E cells, primary screen for activators of glucose-dependent secretion of insulin | AID 743287 | activation, % at 16.6 µM | hit rate 0.61% among 370,000 | INS-1E GLuc reporter insulin secretion, 2-3 h;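 active means lowest replicate activation of at least 40%, so every replicate reaches that level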;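 further: 0% = median of neutral control wells and 100% = median of IBMX positive control wells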
miR122 inh: miR-122 inhibition in Huh7 cells; Huh7 miR-122 Renilla luciferase sensor, 48 h; neutral wells = 0, positive control = 100; hit rate 0.3% among 340,000; activation (reporter increase), % at 12.5 µM;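 active means mean replicate activation score at least 90 and every replicate individually at or above 90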;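 further: higher luciferase means less miR-122 activity so hits act as miR-122 inhibitors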
Cneo AK release: Cryptococcus neoformans lysis via adenylate kinase release; C. neoformans lysis, adenylate kinase release luminescence, 4 h; normalised: neutral wells 0, clomiphene wells 100; lysis activity, % at 15 µM; hit rate 0.2% among 360,000;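 active means mean lysis activity across replicates of at least 80%, whatever share of replicates individually reach that level; inactive means mean lysis activity below 80%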
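Assay system: Cryptococcus neoformans yeast cells / Dosing: single-point compound dose / Timing: 4 h at 37 °C static, read 1 h later / Measured by: luminescence of released adenylate kinase using an AK detection reagent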
F508del corr: CFTR F508del correction in bronchial cells; CFBE cells, YFP halide quenching; stimulated with forskolin plus potentiator P3; % fluorescence drop versus neutral controls; activity (quench increase), % at 7.58 µM; hit rate 0.36% among 350,000; AID 720511;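 active means mean added fluorescence quench of at least 8% versus neutral control, with both replicates also reaching 8%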;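 further: cells transiently co-express mutant CFTR-F508del with the halide-sensitive YFP; corrector assay measuring rescue of mutant channel to the surface after 24 h compound exposure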
rRNA inh HTS: inhibitors of bacterial rRNA selective over humanized ribosomes; E. coli WT GFP vs humanized-ribosome RFP mutants, fluorescence, 24 h; hits give low values; DMSO median 0, no signal -100; GFP signal change (wild-type ribosome), % (no concentration beside the values); hit rate 1.6% among 350,000;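 active means significant combined selectivity score with lowered wild-type GFP, culture density cut under 30%, mutant RFP and density less affected; inactive means any of these conditions unmet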
Env fusion inh: blocks HIV Env-driven cell-cell fusion; HeLa-JRFL Env/CEM21 cell fusion, luciferase; inhibition, % at 12.3 µM; hit rate 1.1% among 360,000; AID 651610;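 active means mean replicate inhibition score of at least 50 and every replicate individually at or above 50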;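 further: 0% = plate neutral controls and 100% = maraviroc near 300 nM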
The depositor's hits bear a star; x = no result shown; ! = not active in a repeat; [ ] = dose if it differs, or a comment. Compounds with a hit are over-represented: about 3.1% of the library has one in this group of screens.

SMILES | GSIS activator | miR122 inh | Cneo AK release | F508del corr | rRNA inh HTS | Env fusion inh
C[C@H](CO)N1C[C@H](C)[C@H](CN(C)Cc2ccncc2)Oc2c(NC(=O)C3CCOCC3)cccc2C1=O | 4 | 12[16.7 µM] | 13 | 5 | 0 | 9[16.7 µM]
CSc1nc(N2CCOCC2)c2sccc2n1 | 76* | x | x | -2 | 1 | 21
CC1=C(C(=O)N2CCOCC2)CC(CC(=O)NCCCN(C)C)C(=O)N1CCCN1CCCC1=O (centres undefined) | 41* | x | x | 1 | x | -7
CN(C)CCOC(=O)NC12CC3CC(CC(C3)C1)C2 | 3 | x | x | 1 | 21 | 14
Cc1csc2c(N3CCN(C(=O)Nc4ccccc4)CC3)ncnc12 | -55 | -2 | 2 | -1 | -28* | 15
COc1ccc(S(=O)(=O)N(C)C[C@@H]2Oc3ccc(NC(=O)Nc4ccc5c(c4)OCO5)cc3C(=O)N([C@H](C)CO)C[C@@H]2C)cc1 | -2 | -7[16.7 µM] | -1 | -3 | -1 | 76*[16.7 µM]
Cc1cccc(N2CCN(C(=O)CNC(=O)c3cccc([N+](=O)[O-])c3)CC2)c1C | -15 | -8 | 0 | 1 | -19* | 15
CC1CC(C)CN(S(=O)(=O)c2ccc(Oc3ccc([N+](=O)[O-])cc3)cc2)C1 (centres undefined) | -33 | -5 | 1 | x | x | 56*
Cn1c(=O)c(Cc2ccccc2)c(O)c2ccccc21 | x | 1 | 4 | -1 | 0 | x
O=C(O)CCSc1ncnc2sc(-c3ccccc3)cc12 | 3 | -3 | -1 | -4 | 5 | 68*
CC(C)NC(=O)Nc1ccc2c(c1)C(=O)N([C@@H](C)CO)C[C@@H](C)[C@@H](CN(C)S(=O)(=O)c1ccc(Cl)cc1)OCCCC[C@@H](C)O2 | -30 | 1[16.7 µM] | 102* | 4 | -4 | -38[16.7 µM]
COc1ccc(CCNC(=O)COC(=O)c2ccco2)cc1OC | x | 6 | -3 | x | x | -18
Cc1cc(-n2c(SCC(=O)Nc3ccc(Br)cc3)nc3n[nH]c(C)c3c2=N)ccc1Cl | 2 | 6 | 0 | -1 | 11 | 10
Cc1ccc(NC(=O)CSc2n[nH]c(-c3ccncc3)n2)c(C)c1 | 8 | -13 | -2 | -2 | 3 | 2
Cc1ccc(S(=O)(=O)N[C@H]2CC[C@@H](CCNC(=O)CN3CCOCC3)O[C@H]2CO)cc1 | 8 | x | 0 | -1 | -1 | 14[16.7 µM]
Cc1noc(C)c1NC(=O)Nc1ccc2c(c1)C(=O)N([C@@H](C)CO)C[C@@H](C)[C@H](CN(C)S(=O)(=O)c1cn(C)cn1)OCCCC[C@@H](C)O2 | 3 | -5[16.7 µM] | -2 | 0 | 3 | 2[16.7 µM]
C[C@H]1CN([C@@H](C)CO)C(=O)c2c(c3ccccc3n2C)-c2ccccc2CO[C@H]1CN(C)C(=O)c1ccc(F)cc1 | -20 | x | -1 | 1 | -4 | x
Cc1ccc(NC2c3ncccc3C(=O)N2C2CCCCC2)cc1 (centres undefined) | 56* | 0 | x | x | x | -18
CN1c2ccc(-c3cccc(C#N)c3)cc2[C@@H]2[C@@H](CCN2C(=O)Cc2ccccn2)[C@@H]1CO | 2 | -2[16.7 µM] | -3 | 0 | 4 | x
COc1ccc(Cl)cc1NC(=O)CNc1ccccc1CN(C)C1CCCCC1 | 10 | x | x | 2 | -34* | 25
CC(C)=CCC/C(C)=C/CN1C(=O)N(c2ccc(F)cc2)[C@H]2C[C@@H](c3ccccc3)[C@@H](C)[C@@H](C(=O)N3CCOCC3)C[C@H]21 | 37 | x | x | -1 | 5 | 76*
CCC1=NN=C(c2ccc(F)cc2)C(c2c[nH]c3ccccc23)N1O (centres undefined) | x | 5 | 2 | x | x | 103*
Cc1ccccc1CSCc1nc2ccccc2[nH]1 | -27 | x | x | x | -22* | 5
O=C1COc2ccc(S(=O)(=O)Nc3ccc(F)cc3)cc2N1 | 7 | 112* | 0 | -3 | 0 | -2
O=C(NNC(=O)c1sc2ccccc2c1Cl)Nc1ccc(Cl)cc1 | -3 | x | 4 | x | -20* | x
SMILES | GSIS activator | miR122 inh | Cneo AK release | F508del corr | rRNA inh HTS | Env fusion inh
COc1cccc(S(=O)(=O)N2C[C@@H]3N[C@H](C2)C3c2ccc(-c3ccccc3F)cc2)c1 (some centres undefined) | -19 | x | x | 10*! | 0 | x
Cn1ccc2c(-c3ccc(CO)cc3)cc3c(c21)C1CCC3C1 (centres undefined) | 13 | 4 | 0 | -1 | -30* | 21
Cc1ccc(S(=O)(=O)Nc2ccc3c(c2)C(=O)N([C@H](C)CO)C[C@H](C)[C@H](CN(C)Cc2ccc(C(F)(F)F)cc2)OCCCC[C@H](C)O3)cc1 | 17 | -13[16.7 µM] | 22 | 5 | 1 | 32[16.7 µM]
Cc1ccc(S(=O)(=O)N2CCCCC2)cc1NC(=O)Cn1c(=O)cnc2ccccc21 | -11 | 8 | x | 3 | -3 | 59*
CC=Cc1ccc2n(c1=O)C[C@@H]1[C@@H](CO)[C@H](C(=O)N[C@H](C)c3ccccc3)[C@H]2N1Cc1ccccc1 (mixture of isomers) | -15 | x | x | -1 | -1 | x
CC1=C([N+](=O)[O-])C(c2ccccc2)C2=C(N1)c1ccccc1C2=O (centres undefined) | x | 27 | -1 | x | x | 120*
Cc1cc(C(=O)Nc2c(C)nn(Cc3ccc(F)cc3)c2C)on1 | -8 | -4 | 1 | -1 | 9 | 1
COc1cc(/C=C2\CCC/C(=C\c3ccc(O)c(OC)c3)C2=O)ccc1O | 15 | x | 0 | -3 | -12 | -10
CCCC(C)(C)C(=O)N1CCC1(C)C(=O)NS(=O)(=O)c1ccc(Cl)cc1 (centres undefined) | 42* | 3 | 8 | 0 | 2 | 4
CO[C@@H]1CN(C)C(=O)c2cc(NC(=O)C3CC3)ccc2OC[C@H](C)NC[C@H]1C | 17 | x | -13 | -1 | 0 | x
NS(=O)(=O)c1ccc(NC(=O)Cc2cccs2)cc1 | 0 | -5 | 0 | 3 | 4 | -12
COc1ccc(C(=O)/C(C#N)=N/Nc2ccc([N+](=O)[O-])cc2)cc1 | -10 | 12 | x | 1 | 6 | 15
O=C(CCC(F)(F)F)N1CCCC(N2CCN(c3cccc(Cl)c3)CC2)C1 (centres undefined) | -19 | 6 | 0 | 2 | -23* | 7
C[C@@H]1CN([C@@H](C)CO)C(=O)c2cc(C#Cc3ccccc3F)cnc2O[C@H]1CN(C)C(=O)Cc1ccccc1 | -1 | -4[16.7 µM] | -2 | 1 | -2 | 9[16.7 µM]
COc1cc2cc(C(=O)NCCc3c[nH]c4ccccc34)c(N)nc2cc1OC | -3 | x | x | -3 | -31* | 25
C[C@H](CO)N1C[C@H](C)[C@H](CN(C)S(=O)(=O)c2ccccc2)Oc2ccc(NC(=O)CCC(F)(F)F)cc2C1=O | 15 | -3[16.7 µM] | -2 | -3 | 2 | x
COc1ccc(-n2nnnc2SCC(=O)NC2CC2)cc1 | 19 | x | 2 | 0 | 5 | x
COc1ccc(CN2C(=O)c3cccnc3C2Nc2ccc(OC)c(Cl)c2)cc1 (centres undefined) | 13 | 1 | -1 | 2 | -15 | x
COC(=O)[C@]1(Cc2ccccc2)N[C@H](CN(C)C(=O)c2ccc(C(C)(C)C)cc2)[C@@H]2C(=O)N(Cc3ccccc3)C(=O)[C@@H]21 | -21 | 2 | 1 | 3 | 24 | -77

Assay outcomes as filed in PubChem.
